Assay results collected from several papers.
Lines come from different studies, so protocols differ.
Target: Serine/threonine-protein kinase NIM1 (NIM1K, Homo sapiens, UniProt Q8IY84)

| Compound | assay | setting | remaining binding [%] |
| --- | --- | --- | --- |
| CN(C)c1nccc(-c2cnn3ncccc23)n1 | binding | 1 µM | 52 |
| CS(=O)(=O)N1CCCC(NC(=O)[C@H](CCC2CCCCC2)NC(=O)c2ccc(CNC(=O)c3cnc4ccccn34)cc2)C1 (stereo partly shown) | cell-free assay, competition with immobilised ligand | 0.1 µM | 64 |
| O=C(c1ccc(Nc2ncc(Cl)c(-c3cc4ccccc4s3)n2)cc1)N1CCC(N2CCCC2)CC1 | binding, competition with immobilised ligand | 1 µM | 20 |
| COc1cnc(Nc2cccc(S(N)(=O)=O)c2)nc1N1CCN(c2ccccc2)C(=O)C1 | binding, competition with immobilised ligand | 1 µM | 87 |
| O=C(Nc1cccnn1)N1CCC(=Cc2cccc(Oc3ccc(C(F)(F)F)cn3)c2)CC1 | cell-free assay, competition with immobilised ligand | 1 µM | 100 |
| O=C(Nc1c[nH]nc1C(=O)NC1CCNCC1)c1cc(F)cc(F)c1 | binding, competition with immobilised ligand | 1 µM | 100 |
| CN(c1nccc(-c2cnn3ncccc23)n1)C1CC1 | binding | 1 µM | 100 |
| CS(=O)(=O)c1cc(C2(NC(=O)c3cncc4c3cnn4-c3ccc(F)cc3)CC2)ccn1 | cell-free assay, competition with immobilised ligand | 1 µM | 56 |
| COc1cnc(Nc2cccc(S(N)(=O)=O)c2)nc1N1CCN(c2ccccc2)CC1 | binding, competition with immobilised ligand | 1 µM | 71 |
| CC(=O)C1=C(C)N(c2cccc(C(F)(F)F)c2)C(=O)N[C@@H]1c1ccc(C#N)nc1 | cell-free assay, competition with immobilised ligand | 1 µM | 83.5 |
| Cc1cnn2ncc(-c3ccnc(N(C)C)n3)c2c1 | binding | 1 µM | 92 |
| FC(F)(F)Oc1cccc(-c2cnc3ccc(-c4ccncc4)nn23)c1 | cell-free assay, competition with immobilised ligand | 5 µM | 87 |
| CO[C@@H](C)c1c(Nc2ccc([C@H](N(C)C(=O)C3CCS(=O)(=O)CC3)C(F)(F)F)cc2)cnc2cc(Cl)nn12 | cell-free assay, competition with immobilised ligand | 1 µM | 79 |
| c1cncc(-c2cccc(Nc3nccc(NC4CCCCC4)n3)c2)c1 | binding, competition with immobilised ligand | 10 µM | 88 |
| c1cnn2ncc(-c3ccnc(N4CCC45COC5)n3)c2c1 | binding | 1 µM | 61 |
| CS(=O)(=O)NCC[C@H](NC(=O)c1cncc2c1cnn2-c1ccc(F)cc1)c1ccnc(S(C)(=O)=O)c1 | cell-free assay, competition with immobilised ligand | 1 µM | 100 |
| N[C@@H]1CCN(c2nccc(-c3cnn4ncccc34)n2)C1 | binding | 1 µM | 79 |
| O=C(NCCCN1CCOCC1)c1ccc(Nc2nccc(-c3cc4ccccc4s3)n2)cc1 | binding, competition with immobilised ligand | 1 µM | 86 |
| C[C@@H]1CCN(c2nccc(-c3cnn4ncccc34)n2)C1 | binding | 1 µM | 87 |
| O=C(NCCCN1CCOCC1)c1ccc(Nc2ncc(Cl)c(-c3ccc(Cl)s3)n2)cc1 | binding, competition with immobilised ligand | 1 µM | 20 |
| COc1ccnn2ncc(-c3ccnc(N(C)C)n3)c12 | binding | 1 µM | 100 |
| Nc1ncc2c(n1)-c1c([nH]c3ccc(C#CC4CC4)cc13)CCCC2 | binding, competition with immobilised ligand | 1 µM | 61 |
